Results from different studies.
Compare with care: the assays were run in different laboratories.
REN: Renin (REN, Homo sapiens, UniProt P00797)
CDK4: Cyclin-dependent kinase 4 (CDK4, Homo sapiens, UniProt P11802)

C#Cc1n[nH]c2c(-c3cn(C(C)c4ccccn4)c(=O)[nH]c3=O)cc(F)cc12 (stereo not shown) — inhibition (Ephrin type-A receptor 5 (EPHA5, Homo sapiens, UniProt P54756); enzyme activity; inhibitor; 1 µM): 4%
Cn1cc(-c2cc(F)cc(N3CCn4c(cc5c4CCCC5)C3=O)c2CO)cc(Nc2ccc(N3CCN(C4COC4)CC3)cn2)c1=O — inhibition (Serine/threonine-protein kinase 3 (STK3, Homo sapiens, UniProt Q13188); enzyme activity; inhibitor; 0.1 µM): 13%
COCCCOc1cc(C[C@@H](C[C@H](N)[C@@H](O)C[C@H](C(=O)NCC(C)(C)C(N)=O)C(C)C)C(C)C)ccc1OC — inhibition (REN; enzyme activity; inhibitor; 1 nM): 11%
CC(C)C[C@H](NC(=O)[C@H](Cc1ccccc1)NC(=O)c1cnccn1)B(O)O — inhibition (GZMA (Homo sapiens, UniProt P12544); enzyme activity; inhibitor; 33 µM): 72.4%
O=C(Nc1cccnn1)N1CCN([C@@H]2CCOc3cc(C(F)(F)F)ccc32)CC1 — inhibition (Amine oxidase [flavin-containing] A (Maoa, Rattus norvegicus, UniProt P21396); cell-free assay; 20 µM): 14%
CCOC(=O)[C@H]1Cc2c(cc([N+](=O)[O-])cc2[N+](=O)[O-])[C@H](O)[C@]12C(=O)Nc1ccc(Cl)cc12 — inhibition (CDK4; cell-free assay; inhibitor; TR-FRET; 1 µM): 45.2%
C[C@H](C(=O)N[C@H]1COc2ccccc2[C@@H]1S(C)(=O)=O)c1ccc(F)cc1 — inhibition (REN; enzyme activity; inhibitor; 10 µM): -2%
CCOC(=O)[C@H]1Cc2c(cc([N+](=O)[O-])cc2[N+](=O)[O-])[C@@H](O)[C@@]12C(=O)Nc1cc(Br)ccc12 — inhibition (CDK4; cell-free assay; inhibitor; TR-FRET; 1 µM): 59%
C#Cc1n[nH]c2c(-c3cn([C@@H](C)c4ccccc4)c(=O)[nH]c3=O)cc(F)cc12 — inhibition (Fibroblast growth factor receptor 3 (FGFR3, Homo sapiens, UniProt P22607); enzyme activity; inhibitor; 0.1 µM): -2.7%
CCOC(=O)[C@H]1Cc2c(cc([N+](=O)[O-])cc2[N+](=O)[O-])[C@@H](O)[C@@]12C(=O)Nc1ccc(C)cc12 — inhibition (CDK4; cell-free assay; inhibitor; TR-FRET; 1 µM): 67.8%
CCOC(=O)c1ccc(OC(=O)CCCCCNC(=N)N)cc1 — inhibition (REN; enzyme activity; inhibitor; 10 µM): 0%
COc1cc(Nc2ncc(F)c(Nc3ccc4c(n3)NC(=O)C(C)(C)O4)n2)cc(OC)c1OC — inhibition (Cyclin-G-associated kinase (GAK, Homo sapiens, UniProt O14976); binding; 10 µM): 95%
CCOC(=O)[C@H]1Cc2c(cc([N+](=O)[O-])cc2[N+](=O)[O-])[C@H](O)[C@]12C(=O)Nc1c(F)cccc12 — inhibition (CDK4; cell-free assay; inhibitor; TR-FRET; 1 µM): 32.6%
